PfM18AAP inh: PfM18AAP enzyme inhibition; 290,000 tested, 1.2% active; recombinant PfM18AAP, H-Glu-NHMec fluorogenic cleavage; AID 1822; inhibition, % at 7.35 µM;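 active = inhibition above the campaign mean inhibition over all tested compounds plus 3 SD, cut at about 28% in these data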
CHOP inhibitor: CHOP inhibition in unfolded protein response; CHO-K1 CHOP-promoter luciferase, tunicamycin-induced, 15-18 h; inhibition, % at 10 µM; 220,000 tested, 3.8% active; AID 2732;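 active = compounds that reduced the stress-induced luciferase reporter signal by more than about 70% of percent inhibition, limit read from the data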
p97 inhibitor: human p97 ATPase inhibition; P55072; recombinant p97 ATPase, Kinase-Glo ATP luminescence, 3 h; inhibition, % at 8 µM; 220,000 tested, 0.42% active; in the data active = inhibition above about 15%
Target sequence (P55072 whole entry, looked up): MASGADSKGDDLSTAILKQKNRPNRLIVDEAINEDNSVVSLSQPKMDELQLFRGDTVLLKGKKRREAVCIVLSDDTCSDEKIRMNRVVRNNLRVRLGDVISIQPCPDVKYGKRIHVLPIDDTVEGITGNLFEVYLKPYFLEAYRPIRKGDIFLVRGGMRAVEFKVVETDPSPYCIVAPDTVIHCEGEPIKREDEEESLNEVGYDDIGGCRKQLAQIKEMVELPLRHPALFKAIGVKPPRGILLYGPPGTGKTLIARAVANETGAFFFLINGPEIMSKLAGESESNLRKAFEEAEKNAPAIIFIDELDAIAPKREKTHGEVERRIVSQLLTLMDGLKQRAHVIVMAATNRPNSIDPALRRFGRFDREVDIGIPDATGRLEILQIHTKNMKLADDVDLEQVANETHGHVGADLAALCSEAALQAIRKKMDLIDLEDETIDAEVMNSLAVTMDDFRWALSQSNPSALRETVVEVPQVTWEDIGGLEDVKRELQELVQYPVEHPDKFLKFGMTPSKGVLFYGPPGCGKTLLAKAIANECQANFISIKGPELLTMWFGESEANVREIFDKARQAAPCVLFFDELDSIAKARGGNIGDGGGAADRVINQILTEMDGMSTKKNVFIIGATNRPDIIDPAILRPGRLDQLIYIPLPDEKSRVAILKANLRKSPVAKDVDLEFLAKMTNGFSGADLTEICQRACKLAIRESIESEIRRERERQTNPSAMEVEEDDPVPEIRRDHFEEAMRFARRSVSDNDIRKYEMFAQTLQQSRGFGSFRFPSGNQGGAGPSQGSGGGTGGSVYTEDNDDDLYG
HCV NS3 hel inh: blocks Hepatitis C virus NS3 helicase unwinding | 290,000 tested, 0.56% active | NS3 helicase DNA unwinding, Cy5 molecular beacon fluorescence | inhibition, % at 10.9 µM | AID 1800;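 active = inhibition above the mean of all tested compounds plus 3 SD, set per campaign, cut at about 35% in these data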
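System: Hepatitis C virus NS3 helicase domain fragment enzyme | Reagent: Annealed dual-labelled DNA beacon duplex, ATP-started | Compound dosing: 10.9 µM single point, 0.8% DMSO | Incubation: 1 h reaction at 25 °C, ATP-initiated | Technique: Cy5 fluorescence | Evaluation: Percent inhibition from t60/t0 fluorescence ratio | Benchmarks: Low DMSO, high thioflavine S at 110 µM | Replication: Singlicate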
UPR CHOP act: apoptotic UPR (CHOP) activation; CHO-CHOP luciferase reporter, luminescence; percent of tunicamycin response over DMSO baseline; activation, % at 10 µM; 330,000 tested, 0.34% active; AID 449763;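 active = at 10 µM dose, activation of 40% or more, normalized to positive control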
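Assay system: CHO-CHOP cells, stable luciferase reporter of PERK-eIF2a-CHOP signalling / Buffer or medium: F12 plus 10% serum / Compound dosing: one dose, 10 µM in 0.5% DMSO / Times: 6 h compound treatment, 37 °C / Technique: luciferase luminescence / Read-out: % reporter activation, DMSO baseline versus tunicamycin full activation / Benchmarks: tunicamycin and DMSO controls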
UPR XBP1 act: activators of adaptive arm of unfolded protein response (XBP1). CHO-XBP1 luciferase reporter, IRE1-XBP1 UPR activation, luminescence; percent of tunicamycin response, DMSO as zero. activation, % at 20 µM. 330,000 tested, 0.33% active;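 active = versus positive control, 20 µM dose yields 30% or more activation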
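Material: CHO-XBP1 cells stably carrying IRE1-XBP1-driven luciferase reporter / Amount: 1000 cells per well / Compound: 20 µM, 1% DMSO / Times: 6 h treatment, 37 °C / Detection: luciferase luminescence / Measure: % activation of reporter signal versus tunicamycin and DMSO controls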
A number is an active result; i = inactive; nt = no result given. Only some compounds are listed: those with a hit (about 4.5% of all), similar ones and a draw of the others.

SMILES | PfM18AAP inh | CHOP inhibitor | p97 inhibitor | HCV NS3 hel inh | UPR CHOP act | UPR XBP1 act
CCOc1ccccc1NC(=O)Cn1cnc2c(cnn2-c2ccc(C)c(C)c2)c1=O | i | i | i | i | i | i
N#CC1=C2SCN(c3ccc(F)cc3)CN2C(=O)CC1c1cccc(F)c1 (configuration not stated) | i | i | i | i | i | i
NC(=O)[C@@H]1CCCNc2c(I)cc([N+](=O)[O-])cc2C(=O)N[C@@H](CO)C(=O)N[C@@H](Cc2ccc(O)cc2)C(=O)N1 | i | i | i | i | i | i
COc1ccc(NC(=O)C2CCCNC2)cc1OCC(C)C (configuration not stated) | i | 77 | i | i | i | i
CN(C(=O)COC(=O)c1ccccc1OCc1ccc(Cl)cc1)c1c(N)n(Cc2ccccc2)c(=O)[nH]c1=O | nt | nt | nt | nt | i | i
Cc1ccc(NC(=O)Cn2c(-c3ccc(F)cc3)cnc2SCC(=O)Nc2c(C)cccc2C)cc1 | i | 81 | i | i | i | i
COc1ccc(S(=O)(=O)N2CCN(C(=O)c3ccco3)CC2)cc1C(C)(C)C | i | nt | nt | i | i | i
Cc1ccc(C(=O)OCC(=O)c2c[nH]c3ccccc23)cc1 | i | i | i | i | i | i
COC(=O)c1ccc(/C=C/C(=O)OCC(=O)c2ccc[nH]2)cc1 | nt | nt | nt | nt | i | i
CC(=C\c1ccccc1)/C=C1/SC(=S)N(C(C(=O)O)C(C)C)C1=O (configuration not stated) | i | i | i | i | nt | nt
CCOC(=O)c1cnc(Nc2nc3ccccc3o2)nc1CSc1ncccn1 | i | nt | i | i | i | i
Cc1cc2cc(C(c3nnnn3CC3CCCO3)N3CCCc4ccccc43)c(=O)[nH]c2cc1C (configuration not stated) | i | i | i | i | nt | nt
Cc1ccc(-c2nnc(Cc3ccc(Cl)cc3)o2)cc1 | i | i | i | i | i | i
CN(C)c1ccc(/C=N/NC(=O)C2COc3ccccc3O2)o1 (configuration not stated) | i | i | i | i | i | i
Cc1ccc(NC(=O)CSc2nnc(C3CC3)n2CC2CCCO2)cc1C (configuration not stated) | i | nt | nt | i | i | i
Cc1ccc(Cn2cc(/C=N/Nc3ccc([N+](=O)[O-])cn3)c3ccccc32)cc1 | 54 | i | i | i | i | i
COc1cc(C(=O)Nc2c(C(=O)O)[nH]c3ccc(Br)cc23)cc(OC)c1OC | i | nt | nt | i | i | i
O=C(CCc1nc2ccccc2s1)OCC(=O)c1ccccc1 | i | i | i | i | i | i
Cc1ccc(Nc2cc(C)c3c(O)cccc3n2)cc1C | i | i | i | i | i | i
COc1ccc2c(c1)-c1c(sn(-c3ccccc3)c1=S)C(C)(C)N2 | i | 70 | i | i | i | i
O=c1c(O)c(-c2ccc3c(c2)OCO3)oc2ccccc12 | i | 74 | i | i | i | i
CCOC(=O)c1c(N)sc2c1CCN(CCc1ccccc1)C2 | 29 | nt | nt | i | i | i
Oc1c(Cl)cc(Cl)cc1C=Nc1ccc2c(c1)OCCO2 | i | 87 | i | i | i | i
CCOC(=O)c1[nH]c2ccc(OC)cc2c1NC(=O)CCN1CCC(C)CC1 | i | i | i | i | i | i
CC1CCN(c2ncnc3c2cnn3Cc2ccc(Cl)cc2)CC1 | i | 73 | i | i | i | i
SMILES | PfM18AAP inh | CHOP inhibitor | p97 inhibitor | HCV NS3 hel inh | UPR CHOP act | UPR XBP1 act
Cc1nnc(SCC(=O)Nc2nc3c(s2)CC(C)CC3)s1 (configuration not stated) | i | 84.3 | i | i | i | i
O=C1CCCC/C1=C/Nc1cccc(C(F)(F)F)c1 | i | i | i | i | i | i
O=C(CSc1nc2cc(Cl)ccc2c(=O)n1Cc1ccco1)Nc1ccc(S(=O)(=O)N2CCOCC2)cc1 | i | i | i | i | i | i
Cc1ccc(NC(=O)c2cc(C)n(-c3ccccc3)c2C)cc1 | i | 72 | i | i | i | i
COc1ccc([C@H]2CC(=O)C=C(c3ccccc3OC)C2)cc1OC | nt | nt | nt | nt | i | i
CCOC(=O)c1cc(-c2ccccc2)n(CC2CC(c3ccc(OC)cc3)=NO2)n1 (configuration not stated) | i | nt | nt | i | i | i
Cc1cc(Cl)ccc1OCCCC(=O)N/N=C/c1cccc([N+](=O)[O-])c1 | i | 88 | i | i | i | i
Cc1ccc(S(=O)(=O)N2[C@@H](c3ccccc3F)C(C(=O)O)=CC[C@H]2c2ccc3c(c2)OCO3)cc1 | nt | nt | nt | nt | i | i
CCOc1ccc(-c2nnc3ccc(SCC(=O)Nc4nc5ccccc5s4)nn23)cc1 | i | 70 | i | i | i | i
CSc1nc(NCCOCCO)c2sc3nc(-c4ccco4)c4c(c3c2n1)CCC4 | i | i | i | i | i | i
COc1cccc(/C=C2/SC(=O)N(C)C2=O)c1OCc1ccc(C(=O)O)cc1 | 29 | i | i | i | i | i
O=[N+]([O-])c1ccc(NC(=S)N2CCN(c3ccc(F)cc3)CC2)cc1 | i | 84.5 | i | i | i | i
Cc1ccc(-n2c(C)cc(/C=c3/sc4nc5ccccc5n4c3=O)c2C)cc1 | i | 85 | i | i | i | i
Cn1cccc1CC(=O)NNC(=O)Nc1ccccc1F | nt | nt | nt | nt | i | i
C[n+]1cc2c3c(ccc2c2ccc4cc5c(cc4c21)OCO5)OCO3 | nt | i | nt | nt | nt | nt
O=C(NCc1cccnc1)c1ccc2c(c1)N(Cc1ccccc1)CCS2 | 30.1 | i | i | i | i | i
CCOC(=O)c1ccc(NC(=O)Cc2coc3cc4c(cc23)CCC4)cc1 | i | 77 | i | i | i | i
CCc1ccc(S(=O)(=O)NCc2cn3c(C)csc3n2)s1 | i | 90.2 | i | i | i | i
COc1ccc(N2CCN(C(CNC(=O)CC(C)(C)C)c3ccc4c(c3)OCO4)CC2)cc1 (configuration not stated) | i | nt | nt | i | i | i
O=C(CSc1nnnn1-c1ccccc1)Nc1nc(-c2ccccc2)ns1 | i | 86 | i | i | i | i
N=c1occ(C(=O)c2cc(F)ccc2O)cc1C(=O)NC1CCCCC1 | i | i | i | i | i | i
Cc1ccc(-c2noc(COc3ccccc3C)n2)cc1 | i | 90 | i | i | i | i
Cc1cc(C)c(OCCN2CCOCC2)c(Cl)c1 | i | nt | nt | i | i | i
O=C(CCc1c[nH]c2ccccc12)NCCc1ccc(Cl)cc1 | i | nt | nt | i | i | i
CCOc1ccc(S(=O)(=O)N2CCN(Cc3ccc4c(c3)OCO4)CC2)cc1C | i | nt | nt | i | i | i
Cc1cccc(Oc2cc([N+](=O)[O-])cc3c2C(=O)Nc2ccccc2O3)c1 | i | 92 | i | i | i | i
CCOc1ccccc1N1CCN(C2=C(NS(=O)(=O)c3cccs3)C(=O)c3ccccc3C2=O)CC1 | i | 71 | i | i | i | i
Cc1ncc(CO)c(/C=N/NC(=O)c2ccc(Br)cc2)c1O | i | i | i | i | i | i

Bioassay records deposited in PubChem BioAssay by several laboratories.
